Assay results as given in PubChem BioAssay.
Activity calls are given as the source filed them.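 Rule for the calls, unless noted: active = Her2 level under about 52% in both replicate screens, with viability over 70% of control (limit read from the data); inconclusive = Her2 under the limit in one screen only, or viability under 70%; inactive = Her2 level above the set limit.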

Key:
[1] = Her2 expression decrease, cell viability multiplex – SKBR3 breast tumor cells, AlphaScreen, ATP viability, primary screen (AID 461); conditions: SKBR3 Her2 protein level, 18-24 h, measured here: SKBR3 viability, ATP luminescence, at 10 µM;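 for Her2 level: lower value means less Her2 protein in the cells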;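 for viability: percent of carrier control wells set as 100% viability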
[2] = biological target: Receptor tyrosine-protein kinase erbB-2 (Homo sapiens) (UniProt P04626); assay: as above; conditions: 18-24 h, at 10 µM, stronger effect = lower value
Sequence of Receptor tyrosine-protein kinase erbB-2 (Homo sapiens) (P04626 whole entry, looked up): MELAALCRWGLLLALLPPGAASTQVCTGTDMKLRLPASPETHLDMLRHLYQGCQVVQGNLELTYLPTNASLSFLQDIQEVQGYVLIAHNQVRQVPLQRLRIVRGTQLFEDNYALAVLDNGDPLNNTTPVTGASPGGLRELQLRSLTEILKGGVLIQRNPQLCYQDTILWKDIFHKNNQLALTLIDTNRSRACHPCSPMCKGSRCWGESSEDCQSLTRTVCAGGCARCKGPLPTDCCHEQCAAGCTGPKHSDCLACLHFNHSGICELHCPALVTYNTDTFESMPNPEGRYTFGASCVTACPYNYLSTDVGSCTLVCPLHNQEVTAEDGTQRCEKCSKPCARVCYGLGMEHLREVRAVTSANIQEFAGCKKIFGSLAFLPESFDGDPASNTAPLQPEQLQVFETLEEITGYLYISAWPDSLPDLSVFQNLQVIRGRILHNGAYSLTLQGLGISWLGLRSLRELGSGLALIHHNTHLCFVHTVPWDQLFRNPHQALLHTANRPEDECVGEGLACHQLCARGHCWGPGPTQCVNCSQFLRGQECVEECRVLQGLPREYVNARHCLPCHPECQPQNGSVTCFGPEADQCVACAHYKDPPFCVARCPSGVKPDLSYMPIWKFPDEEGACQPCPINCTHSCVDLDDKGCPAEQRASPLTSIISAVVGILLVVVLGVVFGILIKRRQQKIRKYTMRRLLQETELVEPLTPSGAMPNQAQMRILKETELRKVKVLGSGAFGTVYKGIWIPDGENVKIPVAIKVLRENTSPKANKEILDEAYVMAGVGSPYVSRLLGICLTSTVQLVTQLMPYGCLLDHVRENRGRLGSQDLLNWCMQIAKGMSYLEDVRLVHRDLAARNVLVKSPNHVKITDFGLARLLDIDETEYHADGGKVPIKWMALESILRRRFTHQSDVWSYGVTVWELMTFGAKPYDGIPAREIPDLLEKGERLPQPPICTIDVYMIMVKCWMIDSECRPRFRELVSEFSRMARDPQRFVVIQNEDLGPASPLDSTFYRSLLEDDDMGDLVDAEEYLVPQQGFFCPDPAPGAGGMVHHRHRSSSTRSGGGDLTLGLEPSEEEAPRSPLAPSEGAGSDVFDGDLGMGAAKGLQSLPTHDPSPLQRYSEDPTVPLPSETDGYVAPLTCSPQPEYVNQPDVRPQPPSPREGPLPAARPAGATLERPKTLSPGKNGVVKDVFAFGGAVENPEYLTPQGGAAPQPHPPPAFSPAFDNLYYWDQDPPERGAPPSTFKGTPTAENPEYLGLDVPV

[3] = reduced viability of SK-BR-3 breast cancer cells – cell-based, 24 h, human, pilot screen (AID 572;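 active = viability at or below 10% of carrier control in both of two separate runs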;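 note: compound exposure lasted between 18 and 24 h rather than exactly 24 h; 100% = carrier-treated control wells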); conditions: SK-BR-3 viability, CellTiter-Glo luminescence, at 10 µM, stronger effect = lower value
[4] = HUVEC growth inhibition – cell-based, human, primary screen (AID 575;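 active = viability at or below 30% in both replicate assays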;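 note: 100% = median of untreated cell wells with 0.1% DMSO on each plate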); conditions: HUVEC proliferation, CellTiter-Glo luminescence, 72 h; at 10 µM; stronger effect = lower value
Outline: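 system = HUVEC primary cells | amount = 1250 cells/well | buffer or medium = supplemented EBM, 2% fetal bovine serum | dosing = single-point 10 µM, DMSO 0.1% final | times = 72 h compound incubation | detection = CTG luminescence | read-out = % viability relative to median vehicle-well signal on each plate | control set = vehicle and MePR control wells | format = collagen-coated 384-well format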

[5] = H69AR cell proliferation blockers – human, duplicate replicates, primary screen (AID 580;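 active = viability at or under a set limit in both replicates, limit being median viability minus 3 SD, cut at about 48% in these data, passing the limit was not always enough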;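 note: 100% = mean luminescence of untreated wells and 0% = no signal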); conditions: H69AR lung tumor cells viability, ATP luminescence, 72 h; at 10 µM; stronger effect = lower value
[6] = MRP1 drug-resistance reversers in H69AR cells – cell-based, doxorubicin co-treatment, pilot screen (AID 601;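 active = viability loss from added drug above about 55%, and viability with drug at most 40%, in both replicates, limit read from the data, passing the limit was not always enough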); conditions: CellTiter-Glo, 72 h, at 10 µM; for differential viability (reversal): stronger effect = higher value
[7] = yeast transport mutant growth inhibition pilot in 384-well plates, post-Golgi transport modulator project (AID 636; in the data active = inhibition above about 31%); conditions: absorbance 615 nm, about 18 h, stronger effect = higher value
[8] = growth suppression of yeast trafficking mutant, preliminary HTS, modulators of trafficking downstream of Golgi apparatus project, 1536-format plate, OD 615 nm (AID 637; in the data active = inhibition above about 30%); conditions: yeast transport mutant growth, absorbance 615 nm, 18 h; stronger effect = higher value
[9] = H69AR cells + 2 uM doxorubicin, measured here: viability with 2 uM doxorubicin, stronger effect = lower value
[10] = H69AR cells, compound alone cytotoxicity

SMILES	viability [1] [%]	Her2 level [2]	viability [3]	viability [4]	viability [5]	differential viability (reversal) ([6]; H69AR cells + 2 uM doxorubicin)	viability [6, 9] [%]	viability [6, 10] [%]	inhibition [7]	inhibition [8]
CCc1ccccc1-n1c(SCC(=O)N2CCCC2)nnc1-c1ccccn1	106	99.5% (inactive)	106% (inactive)	123% (inactive)	95.3% (inactive)	1.95% (inactive)	93.3	95.3	1.92% (inactive)	-6.03% (inactive)
CCOc1ccc(OCc2cccc(C(=O)O)c2)cc1	108	106% (inactive)	108% (inactive)	77.6% (inactive)	89.6% (inactive)	10.5% (inactive)	79.1	89.6	-1.6% (inactive)	-3.87% (inactive)
CCCC(C)c1nnc(NC(=O)C2CCCO2)s1 (stereo not given)	126	91% (inactive)	126% (inactive)	95.8% (inactive)	93.9% (inactive)	0.895% (inactive)	93	93.9	-7.33% (inactive)	-3.06% (inactive)
CCOC(=O)N1CCN(C(=O)COc2ccc(Br)cc2Cl)CC1	96	112% (inactive)	96% (inactive)	117% (inactive)	93.7% (inactive)	2.46% (inactive)	91.2	93.7	-1.17% (inactive)	-5.33% (inactive)
CN(C)S(=O)(=O)N1CCN(c2cccc(Cl)c2)CC1	112	101% (inactive)	112% (inactive)	92% (inactive)	91% (inactive)	-15% (inactive)	106	91	0% (inactive)	27% (inactive)
NC(=O)c1nsnc1-c1ccccc1O	105	124% (inactive)	105% (inactive)	99.9% (inactive)	90.2% (inactive)	-6.96% (inactive)	97.2	90.2	2.24% (inactive)	16.8% (inactive)
O=C(Nc1ccccn1)NC(C(F)(F)F)C(F)(F)F	98.5	102% (inactive)	98.5% (inactive)	100% (inactive)	92.9% (inactive)	2.58% (inactive)	90.3	92.9	-1.07% (inactive)	1.15% (inactive)
Cc1cc(OCC(=O)Nc2ccc3oc(-c4ccncc4)nc3c2)ccc1Cl	92.5	121% (inactive)	92.5% (inactive)	68% (inactive)	60.1% (inactive)	1.31% (inactive)	58.7	60.1	3.95% (inactive)	8.85% (inactive)
CCOC(=O)N1CCN(c2c(NCCN(C)Cc3ccccc3)c(=O)c2=O)CC1	98	95% (inactive)	98% (inactive)	84.3% (inactive)	99% (inactive)	6.12% (inactive)	92.9	99	0.27% (inactive)	-2.3% (inactive)
Cc1c(Br)c(C(F)(F)F)nn1CC(=O)NCCN1CCOCC1	122	100% (inactive)	122% (inactive)	108% (inactive)	96.6% (inactive)	10.3% (inactive)	86.3	96.6	-6.27% (inactive)	2.1% (inactive)
CCCS(=O)(=O)N1CCN(C(=O)c2cccs2)CC1	99.5	99.5% (inactive)	99.5% (inactive)	110% (inactive)	99.9% (inactive)	-0.9% (inactive)	101	99.9	-1.07% (inactive)	2.95% (inactive)
Cc1ccc(C)c(N2CCN(S(=O)(=O)c3ccc4c(c3)OCCO4)CC2)c1	97.5	96.5% (inactive)	97.5% (inactive)	99.2% (inactive)	106% (inactive)	4.96% (inactive)	101	106	-4.81% (inactive)	-3.97% (inactive)
CCC(=O)N[C@@H]1CC(C(C)(C)NC(=O)CC)CC=C1C (stereo not given in full)	105	83.5% (inactive)	105% (inactive)	93.4% (inactive)	86.4% (inactive)	-1% (inactive)	87.4	86.4	-5.33% (inactive)	-0.33% (inactive)
CCCN1C2CCCC1CC(NC(=O)Nc1cccc(C(C)=O)c1)C2 (stereo not given)	105	77% (inactive)	105% (inactive)	94.8% (inactive)	94.3% (inactive)	-2.24% (inactive)	96.5	94.3	-1.95% (inactive)	-0.95% (inactive)
CC(C)OC(=O)CN1C(=O)C(C)(C)Oc2ccc(C(=O)NC3CC3)cc21	96	92.5% (inactive)	96% (inactive)	93.1% (inactive)	91.6% (inactive)	-2.77% (inactive)	94.3	91.6	-3.2% (inactive)	1.94% (inactive)
COc1ccc(NC(=O)CC2Oc3ccccc3NC2=O)cc1 (stereo not given)	87.5	90% (inactive)	87.5% (inactive)	96.2% (inactive)	97.6% (inactive)	0.535% (inactive)	97.1	97.6	0.27% (inactive)	-4.75% (inactive)

SMILES	viability [1] [%]	Her2 level [2]	viability [3]	viability [4]	viability [5]	differential viability (reversal) ([6]; H69AR cells + 2 uM doxorubicin)	viability [6, 9] [%]	viability [6, 10] [%]	inhibition [7]	inhibition [8]
COc1cccc(C(=O)N2CCCC(c3nc(-c4cccs4)no3)C2)c1 (stereo not given)	98	81.5% (inactive)	98% (inactive)	93.4% (inactive)	95.5% (inactive)	2.9% (inactive)	92.6	95.5	-7.43% (inactive)	4.26% (inactive)
COc1cccc(NC(=O)Nc2cccs2)c1	93	79% (inactive)	93% (inactive)	75% (inactive)	79.5% (inactive)	1.41% (inactive)	78.1	79.5	-6.53% (inactive)	-2.3% (inactive)
CN(C)c1ccc2c(c1)OC(N)=C(C#N)C2c1cccc(F)c1 (stereo not given)	92	90.5% (inactive)	92% (inactive)	17.2% (active)	34.7% (active)	-41% (inactive)	75.7	34.7	-3.24% (inactive)	4.75% (inactive)
Oc1cc(NCc2cccnc2)ccc1-c1nc2ccccc2o1	86.5	94% (inactive)	86.5% (inactive)	97.2% (inactive)	82.7% (inactive)	-7.37% (inactive)	90.1	82.7	1.17% (inactive)	10.8% (inactive)
CCc1nnc(NC(=O)C2CC(=O)N(Cc3ccco3)C2)s1 (stereo not given)	107	95% (inactive)	107% (inactive)	111% (inactive)	98.4% (inactive)	4% (inactive)	94.4	98.4	-2.93% (inactive)	2.1% (inactive)
CCOC(=O)c1c(NC(=O)c2cccs2)sc(C)c1C	77	83.5% (inactive)	77% (inactive)	67.8% (inactive)	86.2% (inactive)	2.64% (inactive)	83.6	86.2	-5.33% (inactive)	-0.16% (inactive)
CCCC(=O)N(Cc1cc2ccccc2[nH]c1=O)c1ccccc1OC	97	94.5% (inactive)	97% (inactive)	105% (inactive)	105% (inactive)	5.2% (inactive)	99.5	105	-0.26% (inactive)	12.3% (inactive)
Cc1ccc(S(=O)(=O)C2(C(=O)NC3CCCC3)CC2)cc1	148	87.5% (inactive)	148% (inactive)	104% (inactive)	97.1% (inactive)	9.32% (inactive)	87.8	97.1	-2.34% (inactive)	-2.22% (inactive)
Cc1nc2cccc(C(=O)NC3CCCCC3)c2o1	100	101% (inactive)	100% (inactive)	98.6% (inactive)	93.1% (inactive)	8.96% (inactive)	84.2	93.1	-3.73% (inactive)	7.05% (inactive)
CCNC(=O)CC1C(=O)N(c2ccccc2)C(=O)N1Cc1ccc(OC)cc1 (stereo not given)	94.5	100% (inactive)	94.5% (inactive)	91.9% (inactive)	94.8% (inactive)	5.68% (inactive)	89.1	94.8	-3.68% (inactive)	-2.91% (inactive)
O=C(COc1ccccc1F)NC1CC1	94.5	88.5% (inactive)	94.5% (inactive)	88.7% (inactive)	107% (inactive)	11.7% (inactive)	95	107	-6.58% (inactive)	-2.5% (inactive)
CN(C)C(=O)CN(c1ccc(F)c(Cl)c1)S(C)(=O)=O	101	111% (inactive)	101% (inactive)	92.7% (inactive)	90.8% (inactive)	-10.3% (inactive)	101	90.8	-2.11% (inactive)	-7.05% (inactive)
COc1ccccc1NC(=O)N1CCCC1C(=O)NC1CCCCC1 (stereo not given)	104	91.5% (inactive)	104% (inactive)	101% (inactive)	80.1% (inactive)	-4.57% (inactive)	84.7	80.1	-9.32% (inactive)	-2.5% (inactive)
COC(=O)C(NC(C)=O)(Nc1ccccn1)C(F)(F)F (stereo not given)	98	78% (inactive)	98% (inactive)	105% (inactive)	89% (inactive)	-5.41% (inactive)	94.4	89	-1.97% (inactive)	-7.64% (inactive)
COC(=O)c1ccccc1NC(=O)CSc1nnnn1C1CCCCC1	120	112% (inactive)	120% (inactive)	81.2% (inactive)	85.9% (inactive)	0.925% (inactive)	85	85.9	-5.6% (inactive)	-2.26% (inactive)
CCc1nnc(NC(=O)c2cccc(C(=O)Nc3nnc(CC)s3)n2)s1	53.5	72% (inactive)	53.5% (inactive)	3.29% (active)	8.87% (active)	1.33% (inactive)	7.54	8.87	83.5% (active)	73% (active)
